Eleven compounds from ChEMBL document CHEMBL1122066, “Arylhydroxamic acid N,O-acyltransferase substrates. Acetyl transfer and electrophile generating activity of N-hydroxy-N-(4-alkyl-, 4-alkenyl-, and 4-cyclohexylphenyl)acetamides” (J Med Chem, 1982) can be followed below.

The species entered for test [1] is Rattus norvegicus. Put plainly: Tested for its arylhydroxamic acid N,O-Acyltransferase (AHAT) catalyzed transacetylation of aminoazobenzene with partially purified hepatic enzyme in rat. Format: functional. In a few lines: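 Rat liver AHAT came from 105000g cytosol, partially purified 2- to 3-fold by ammonium sulfate. It was assayed at 1.0 mg/mL protein in pH 7.0 pyrophosphate/1 mM DTT/KCl with hydroxamic acid (1.0 mM) and AAB (0.15 mM) for 5 min at 37 °C in air. The reaction was stopped with TCA/EtOH and read at 497 nm, with a heat-denatured enzyme control. Rates are mean ± SE, N = 3–4, run in triplicate.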

In test [2] the test system is arylhydroxamic acid N,O-acyltransferase (Mesocricetus auratus). Nature of the test: Tested for its arylhydroxamic acid N,O-Acyltransferase (AHAT) catalyzed transacetylation of aminoazobenzene with partially purified hepatic enzyme in hamster. Details: Rate: unit not given here.
A further test is filed under the species Cricetulus griseus. Nature of the test: Tested for its arylhydroxamic acid N,O-Acyltransferase (AHAT) catalyzed transacetylation of aminoazobenzene with hamster hepatic enzyme after dialysis. Format: functional. An outline of the steps:
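Hamster enzyme (partially purified by ammonium sulfate) was preincubated 20 min at 37 °C in air with the hydroxamic acid; controls had ethanol only. It was then dialyzed 6 h at 4 °C against N2-sparged pH 7.0 pyrophosphate/1 mM DTT/2% EtOH with three buffer changes. Portions taken before and after dialysis were assayed with AAB plus the same hydroxamic acid for 5 or 8 min, read at 497 nm. Rates are nmol/mg/min, mean of two triplicate experiments.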

The species entered for test [3] is Rattus norvegicus. Put plainly: Aminoazobenzene transacetylation inhibition by partially purified hepatic enzyme using N-ethyl maleimide as inhibitor (1.0 mM) in rat. Format: functional. In a few lines: (§1)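 Rat or hamster liver cytosol (105000g supernatant), partially purified by ammonium sulfate fractionation, was incubated 5 min with the sulfhydryl reagent (1.0 mM). AAB transacetylation was then run in pH 7.0 pyrophosphate/1 mM DTT at 37 °C with hydroxamic acid donor (1.0 mM final) and AAB (0.15 mM final). It was stopped with TCA/EtOH and read at 497 nm. Values are % inhibition, means of 2–3 triplicate experiments.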

Test [4] has as its system Cricetinae gen. sp. Nature of the test: Aminoazobenzene transacetylation inhibition by partially purified hepatic enzyme using 4-chloro mercuri benzenesulfonate as inhibitor (1.0 mM) in hamster. The format is functional. Particulars: Cricetulus griseus. An outline of the steps:
as §1

The subject of test [5] is Cricetinae gen. sp. Nature of the test: Aminoazobenzene transacetylation inhibition by partially purified hepatic enzyme using iodo acetamide as inhibitor (1.0 mM) in hamster. The format is functional. Particulars: Cricetulus griseus. In a few lines:
as §1

For test [6], the species on record is Rattus norvegicus. Put plainly: Aminoazobenzene transacetylation inhibition by partially purified hepatic enzyme using 4-chloro mercuri benzenesulfonate as inhibitor (1.0 mM) in rat. Format: functional. An outline of the steps:
as §1

In test [7] the test system is Cricetinae gen. sp. Nature of the test: Aminoazobenzene transacetylation inhibition by partially purified hepatic enzyme using N-ethyl maleimide as inhibitor (1.0 mM) in hamster. To be noted: Cricetulus griseus. Format: functional. An outline of the steps:
as §1

The species named for test [8] is Rattus norvegicus. Nature of the test: Aminoazobenzene transacetylation inhibition by partially purified hepatic enzyme using iodo acetamide as inhibitor (1.0 mM) in rat. The format is functional. An outline of the steps: as §1
Test [9] relates to arylhydroxamic acid N,O-acyltransferase (Mesocricetus auratus). Put plainly: Tested for its arylhydroxamic acid N,O-Acyltransferase (AHAT) catalyzed transacetylation of aminoazobenzene with hamster hepatic enzyme before dialysis.
For test [10] the test system is unchanged. Nature of the test: Tested for its arylhydroxamic acid N,O-Acyltransferase (AHAT) catalyzed transacetylation of aminoazobenzene with hamster hepatic enzyme after dialysis.
Test [11] concerns Cricetinae gen. sp. Put plainly: Aminoazobenzene transacetylation inhibition by partially purified hepatic enzyme using iodo acetamide as inhibitor (1.0 mM) in hamster. Particulars: at 1 mM.

Regarding `CC(=O)N(O)c1ccc(C=C(C)C)cc1`, the Rate in the test filed under Rattus norvegicus [1] turned out to be 5.7 nmol/min/mg; in [2], 13.1.

Turning to `CCCCc1ccc(N(O)C(C)=O)cc1`, the values for the Rate (in the test listed under Rattus norvegicus [1]; in test [2]) were 4.7 nmol/min/mg and 8.8, respectively.

For the compound `CC(=O)N(O)c1ccc(-c2ccccc2)cc1`, the values for the Rate (mg of protein) (in the test filed under Cricetulus griseus; in [9]) were 6.9 and 6.3, respectively. Besides, the inhibition came out at 92% in the test listed under Rattus norvegicus [3]; 100% with Cricetinae gen. sp. [4]; 100% in the test on Cricetinae gen. sp. [5]; 100% in the test filed under Rattus norvegicus [6]; 100% with Cricetinae gen. sp. [7]; 95% in the test listed under Rattus norvegicus [8]. For the same compound, the figures for the Rate (in the test filed under Rattus norvegicus [1]; in [2]) were 5.8 nmol/min/mg and 22.4, respectively.

As for `CCCCCc1ccc(N(O)C(C)=O)cc1`, the Rate in the test listed under Rattus norvegicus [1] came out at 5.2 nmol/min/mg; in [2] it was 13.8.

Regarding `C=Cc1ccc(N(O)C(C)=O)cc1`, the Rate in the test filed under Rattus norvegicus [1] worked out at 3.3 nmol/min/mg; in test [2] it was 6.6.

For the compound `C/C=C/c1ccc(N(O)C(C)=O)cc1`, the Rate in the test filed under Rattus norvegicus [1] turned out to be 5.9 nmol/min/mg; in [2] it was 13.

With `CC(=O)N(O)c1ccccc1`, the Rate in the test listed under Rattus norvegicus [1] is 0.2 nmol/min/mg; in test [2] it was 0.6.

For `CCc1ccc(N(O)C(C)=O)cc1`, the values for the Rate (in the test filed under Rattus norvegicus [1]; in [2]) were 2.1 nmol/min/mg and 3.5, respectively.

Consider `CC(=O)N(O)c1ccc(C2CCCCC2)cc1`, for which the Rate (mg of protein) in [10] was found to be 1.7; in [2], 9.4; in test [9], 3.2. Further, the inhibition in the test listed under Rattus norvegicus [3] (at 1 mM) is 100%; with Cricetinae gen. sp. [4] (at 1 mM) it was 100%; in the test listed under Rattus norvegicus [6] (at 1 mM), 100%; in the test with Cricetinae gen. sp. [7] (at 1 mM), 96%; in the test listed under Rattus norvegicus [8] (at 1 mM), 99%; in the test on Cricetinae gen. sp. [11], 100%. Besides, in the test listed under Rattus norvegicus [1], the Rate turned out to be 4.7 nmol/min/mg.

Consider `CC(=O)N(O)c1ccc(C)cc1`, for which the Rate in the test filed under Rattus norvegicus [1] is 1.1 nmol/min/mg; in [2], 2.1.

For the compound `CCCc1ccc(N(O)C(C)=O)cc1`, the Rate in the test listed under Rattus norvegicus [1] amounted to 3.1 nmol/min/mg; in test [2], 5.3.
